From PubChem BioAssay
Records with an inconclusive call do not appear.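 The calls were made as follows, unless noted: active = cell viability at or below a set limit in both duplicate runs, the limit being the all-compound median minus 4 SD (cut at about 23% in these data, passing the limit was not always enough); inconclusive = no clear call, values can overlap the other calls; inactive = the rest.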

What was measured:
[1] = OD615 S. cerevisiae growth inhibition, permissive medium, pilot counter-assay, permissive growth control for S. cerevisiae lifespan shortening project (AID 705;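 active = growth inhibition above 25% in both replicates, a cutoff set 3 SD above the mean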); settings: OD615, 24 h, at 10 µM, hits give high values
In short: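 assay system = Saccharomyces cerevisiae strain carrying genetically modified DeaD replicative-lifespan system | technique = absorbance (optical density) at 615 nm | buffer or medium = permissive raffinose/galactose medium | timing = cells pre-grown 4 h, then 24 h compound exposure, 30 °C humidified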

[2] = Restrictive medium S. cerevisiae growth inhibition, OD615, pilot screen of yeast lifespan reduction project, restrictive growth control (AID 706;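 active = growth inhibition above a set limit, 3 SD over mean compound inhibition, in both replicates, cut at about 43% in these data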;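 also: modified DeaD lifespan yeast strain shifted to restrictive glucose medium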); settings: OD615, 48 h, at 10 µM, hits give high values
In short: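 System: modified S. cerevisiae. Buffer or medium: CSMM-D glucose medium. Incubation: 4 h pre-growth plus 48 h compound exposure, 30 °C. Detection: absorbance (optical density) measured at 615 nm.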

[3] = viability gain of MRP-1-high H69AR cells under doxorubicin, pilot screen, MRP-1 activator project, CellTiter-Glo, duplicate (AID 807;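 active = viability increase at or above a cutoff of the median across tested compounds plus 3 SD, cut at about 8.5% in these data, passing the limit was not always enough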;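 also: compound pretreatment 18-22 h then 72 h combined with doxorubicin; 0% = doxorubicin alone and 100% = vehicle without doxorubicin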); settings: H69AR viability with doxorubicin, CellTiter-Glo luminescence; at 10 µM; hits give high values
[4] = growth suppression of beta-catenin knockout HCT116, pilot screen, human colon tumor cells (AID 823); settings: CellTiter-Glo, 60 h, at 10 µM, hits give low values;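 also: 0% = wells killed by 20 µM Hyamine and 100% = untreated DMSO cell wells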
[5] = growth suppression of PTEN-deleted HCT116, pilot screen, cell-based, HCT116 clonal line, CellTiter-Glo (AID 824;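 active = viability at or below 27.92% in each of two runs, the all-compound median minus 4 SD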;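 also: 0% = 20 µM Hyamine control and 100% = vehicle cell control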); settings: 60 h, at 10 µM, hits give low values
[6] = inhibitors of the yeast RAM network, pilot screen, dse1pr::URA3 reporter, 5-FOA selection (AID 869;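 active = inhibition over a set limit, the all-compound mean plus 3 SD, in both replicate runs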;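 also: 0% = DMSO wells with no growth and 100% = 10 µM 1-NA-PP1 with full growth; RAM network block rescues cells from 5-FOA so hits raise OD615 growth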); settings: S. cerevisiae dse1pr::URA3 5-FOA growth, OD615, 2 d; at 10 µM; hits give high values; strain carries analog-sensitive mutant Cbk1 kinase
[7] = RAM signaling pathway blockade in yeast – S. cerevisiae, Pdr1DBD-CYC8 efflux-inhibited sensitized strain, primary screen (AID 1298;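 active = RAM network inhibition above 8.4% in each of two replicates, 3 SD over the compound average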;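 also: 0% = DMSO untreated cells without growth and 100% = 10 µM 1-NA-PP1 full growth; higher means more yeast growth rescued from 5-FOA killing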); settings: S. cerevisiae cbk1-as DSE1-URA3 strain, 5-FOA growth OD615, 2 d; at 50 µM; hits give high values

NC(=O)C1CCN(C(=O)c2ccc(CS(=O)(=O)c3c(Cl)cccc3Cl)o2)CC1
inactive: growth inhibition [1] -1.46% | growth inhibition [2] -0.415% | viability increase [3] -0.98% | viability [4] 109% | viability [5] 98.3% | inhibition [6] 1.49% | RAM network inhibition [7] 1.38%

CCOc1ccc(N(CC(=O)N2CCc3ccccc32)S(=O)(=O)c2c(C)noc2C)cc1
inactive: growth inhibition [1] -1.81% | growth inhibition [2] 10.1% | viability increase [3] -5.12% | viability [4] 65.7% | viability [5] 59.2% | inhibition [6] 3.63% | RAM network inhibition [7] 2.47%

O=S(=O)(NCc1csc(-c2ccccc2)n1)c1ccc(Cl)s1
inactive: growth inhibition [1] -17.6% | growth inhibition [2] -16.7% | viability increase [3] -0.6% | viability [4] 96.9% | viability [5] 102% | inhibition [6] 0.21% | RAM network inhibition [7] 5.99%

COc1ccc(OC)c(C2NC(=O)NC(C)=C2C(=O)Nc2ccc(C)cc2C)c1 (configuration not stated)
inactive: growth inhibition [1] -7.68% | growth inhibition [2] 4.14% | viability increase [3] 0.67% | viability [4] 101% | viability [5] 100% | inhibition [6] 1.77% | RAM network inhibition [7] 2.4%

O=C(Nc1cnc2ccccc2c1)c1cccnc1
inactive: growth inhibition [1] 4.78% | growth inhibition [2] 0.625% | viability increase [3] -7.98% | viability [4] 103% | viability [5] 103% | inhibition [6] 1.74% | RAM network inhibition [7] -0.15%

Cc1nn(C)c(C)c1S(=O)(=O)N(CC(=O)NCc1ccco1)c1ccc(C(C)C)cc1
inactive: growth inhibition [1] -10.3% | growth inhibition [2] -2.95% | viability increase [3] -5.76% | viability [4] 96.8% | viability [5] 97.3% | inhibition [6] -0.17% | RAM network inhibition [7] 7.88%

Cc1cc(N2CCOCC2)nc(SCC(=O)c2ccccc2)n1
inactive: growth inhibition [1] -16.5% | growth inhibition [2] -4.63% | viability increase [3] -1.98% | viability [4] 99% | viability [5] 91.7% | inhibition [6] 2.53% | RAM network inhibition [7] 2.06%

N#CCCN1CCN(S(=O)(=O)c2ccc(S(=O)(=O)N3CCOCC3)cc2)CC1
inactive: growth inhibition [1] -6.47% | growth inhibition [2] 4.95% | viability increase [3] 0.97% | viability [4] 95.2% | viability [5] 98.8% | inhibition [6] -0.88% | RAM network inhibition [7] -2.16%

Cc1ccc(O)c(C2=NOC(O)(C(F)(F)C(F)F)C2)c1 (configuration not stated)
inactive: growth inhibition [1] -0.995% | growth inhibition [2] 9.35% | viability increase [3] -5.27% | viability [4] 93.4% | viability [5] 92.9% | inhibition [6] 0.72% | RAM network inhibition [7] 5.23%

O=C(C1CC1)N1CCc2cc(Br)cc(S(=O)(=O)NCc3ccccn3)c21
inactive: growth inhibition [1] -8.05% | growth inhibition [2] -19% | viability increase [3] -1.89% | viability [4] 99.2% | viability [5] 96.9% | inhibition [6] 1.32% | RAM network inhibition [7] 5.17%

O=C1C(Cl)=C(N2CCOCC2)C(=O)N1c1ccccc1Cl
inactive: growth inhibition [1] -8.11% | growth inhibition [2] -4.76% | viability increase [3] -2.16% | viability [4] 99.2% | viability [5] 103% | inhibition [6] 0.045% | RAM network inhibition [7] 4.96%

O=C(CC1Oc2ccccc2NC1=O)NC1CCCC1 (configuration not stated)
inactive: growth inhibition [1] 1.69% | growth inhibition [2] 2.71% | viability increase [3] 0.05% | viability [4] 103% | viability [5] 102% | inhibition [6] 1.33% | RAM network inhibition [7] 0.1%

O=c1cc(N2CCOCC2)[nH]c(=O)n1Cc1ccc(F)cc1
inactive: growth inhibition [1] 5.3% | growth inhibition [2] -2.77% | viability increase [3] 0.52% | viability [4] 95.3% | viability [5] 99.1% | inhibition [6] 1.04% | RAM network inhibition [7] -0.98%

COc1ccc(-c2cc(C(F)F)n3ncc(C(=O)NCCCN4CCCC4=O)c3n2)cc1
inactive: growth inhibition [1] -3.45% | growth inhibition [2] -7.12% | viability increase [3] -4.32% | viability [4] 78.5% | viability [5] 73.5% | inhibition [6] -0.515% | RAM network inhibition [7] 3.32%

N#Cc1nc(-c2ccccc2F)oc1NC1CCCCC1
inactive: growth inhibition [1] -18.3% | growth inhibition [2] -17.6% | viability increase [3] -2.53% | viability [4] 87.7% | viability [5] 87.6% | inhibition [6] 0.64% | RAM network inhibition [7] 6%

COc1ccc(NC(=O)Nc2c(C)n(C)n(-c3ccccc3)c2=O)cc1
inactive: growth inhibition [1] 1.73% | growth inhibition [2] 2.85% | viability increase [3] -2.06% | viability [4] 103% | viability [5] 97.9% | inhibition [6] 0.655% | RAM network inhibition [7] 1.34%
